Results as given in article PMC5814953 (Nucleic Acids Research, 2017).
Ends that are not written are not given here. Peptide text beside a SMILES is read from it. * marks the point of attachment. Biotin = O=C1N[C@H]2[C@H](CS[C@H]2CCCCC(=O)*)N1

How the values were obtained:
[1] = 2D 1H ROESY NMR of NTD peptide in the absence of isomerase; format: physicochemical; conditions: pH 6.5, 25°C
Outline: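 Synthetic NTD peptide at 2 mM in 20 mM phosphate buffer (90% H2O/10% D2O), pH 6.5, run at 25°C. No isomerase was added; the paired runs contained 0.03 mM bacterially produced Ani1 or Ani2.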

[2] = tested on: Ani2; assay: 2D 1H ROESY NMR, cis-trans isomerization of NTD peptide by Ani2; format: biochemical, Schizosaccharomyces pombe
[3] = tested on: Ani1; assay: 2D 1H ROESY NMR, cis-trans isomerization of NTD peptide by Ani1; format: biochemical, Schizosaccharomyces pombe
[4] = tested on: Sim3-FLAG; assay: Biotinylated peptide pull-down of Sim3-FLAG from yeast cell extract, immunoblot; format: binding, Schizosaccharomyces pombe
[5] = molecular target: T1, Sim3-His, bacterially purified recombinant Sim3 protein (S. pombe, UniProt Q9USQ4 1-396); assay: ITC
T1 sequence (looked up): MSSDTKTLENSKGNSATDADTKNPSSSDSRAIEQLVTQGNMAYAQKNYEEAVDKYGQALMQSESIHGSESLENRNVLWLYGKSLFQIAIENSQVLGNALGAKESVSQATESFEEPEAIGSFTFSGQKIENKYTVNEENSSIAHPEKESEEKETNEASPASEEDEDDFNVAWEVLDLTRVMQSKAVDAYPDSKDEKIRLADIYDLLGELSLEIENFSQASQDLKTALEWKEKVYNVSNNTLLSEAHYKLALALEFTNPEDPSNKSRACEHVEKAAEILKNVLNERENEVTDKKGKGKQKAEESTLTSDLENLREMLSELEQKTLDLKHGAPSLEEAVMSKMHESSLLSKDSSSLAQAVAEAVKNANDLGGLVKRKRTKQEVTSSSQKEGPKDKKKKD

Molecule: SLMAEPGDPIPRPR
- cis-trans exchange cross-peaks ([1]; absence of Ani1 or Ani2, 2 mM peptide, 20 mM phosphate): no cross-peaks were observed
- speed of the cis- and trans-conformational switch ([1]; absence of Ani1 or Ani2, too slow to be detected under the NMR time scale, 2 mM peptide): < 0.1 s⁻¹
- cis-trans exchange cross-peaks ([2]; presence of 0.03 mM Ani2, 2 mM peptide, 20 mM phosphate (90% H2O + 10% D2O, pH 6.5), 25°C): two prominent and reproducible exchange cross-peaks corresponding to Ile14 and Arg16
- cross peaks corresponding to P10 or P13 ([2]; presence of Ani2, 2 mM peptide, pH 6.5, 25°C): No cross peaks were found corresponding to P10 or P13
- cis-trans exchange cross-peaks ([3]; presence of 0.03 mM Ani1, 2 mM peptide, 20 mM phosphate (90% H2O + 10% D2O, pH 6.5), 25°C): two prominent and reproducible exchange cross-peaks corresponding to Ile14 and Arg16
- cross peaks corresponding to P10 or P13 ([3]; presence of Ani1, 2 mM peptide, pH 6.5, 25°C): No cross peaks were found corresponding to P10 or P13

Molecule: CC[C@H](C)[C@H](NC(=O)[C@@H]1CCCN1C(=O)[C@H](CC(=O)O)NC(=O)CNC(=O)[C@@H]1CCCN1C(=O)[C@H](CCC(=O)O)NC(=O)[C@H](C)NC(=O)[C@H](CCSC)NC(=O)[C@H](CC(C)C)NC(=O)[C@H](CO)NC(=O)[C@H](CCCCN)NC(=O)[C@H](CCCCN)NC(=O)[C@H](C)NC(=O)[C@@H](N)CCSC)C(=O)N1CCC[C@H]1C(=O)N[C@@H](CCCNC(=N)N)C(=O)N1CCC[C@H]1C(=O)N[C@@H](CCCNC(=N)N)C(=O)N[C@@H](CCCCN)C(=O)N[C@@H](CCCCN)C(=O)N[C@@H](CCCNC(=N)N)C(=O)N[C@@H](Cc1ccc(O)cc1)C(=O)N[C@@H](CCCNC(=N)N)C(=O)N1CCC[C@H]1C(=O)NCC(=O)N[C@H](C(=O)N[C@H](C(=O)N[C@@H](C)C(=O)N[C@@H](CC(C)C)C(=O)N[C@@H](CCCNC(=N)N)C(=O)N[C@@H](CCCCNC(=O)CCCC[C@@H]1SC[C@@H]2NC(=O)N[C@@H]21)C(=O)O)[C@@H](C)O)[C@@H](C)O [WT SpCENP-A NTD] (H-MAKKSLMAEPGDPIPRPRKKRYRPGTTALRK(Biotin)-OH; N-terminus and C-terminus assumed)
- reduction of Sim3-FLAG interaction ([4]; WT peptide, absence of both ani1 and ani2, vs WT cells (1–0.57)): ~43%
- effect of single null mutation of ani1 or ani2 on Sim3-FLAG binding (in words) ([4]; Δani1 or Δani2 single mutant cell extract, Figure 6B bottom gel): did not grossly affect the binding

B1: SpCENP-A NTD 4PA peptide (quadruple P-to-A mutations of the GRANT prolines), biotinylated (peptide, UniProt Q9Y812 1-20, looked up)
peptide: MAKKSLMAEAGDAIARARKK
modifications: also: biotinylated, position not given here
- Kd [5]: 4.5 µM
